Assay results published in ChEMBL document CHEMBL1152725, “New potent imidazoisoquinolinone derivatives as anti-Trypanosoma cruzi agents: biological evaluation and structure-activity relationships” (Bioorg Med Chem, 2009).
Converted amounts (≈) assume the structure as drawn. The source made the active and inactive calls. The calls are words filed in the database; no cut-off is given here.

What was measured:
L6 = assay: Cytotoxicity against rat L6 cells; format: cell-based
Trypanosoma cruzi = assay: Antitrypanosomal activity against Trypanosoma cruzi Tulahuen 2 epimastigotes after 5 days; format: functional, organism-based; settings: Tulahuen 2, 120 h
How it was run: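 T. cruzi Tulahuen 2 epimastigotes were grown axenically at 28 °C in BHI-tryptose with 5% FCS. Stationary-phase (5-day) cells were inoculated at 1 × 10⁶ cells/mL, with DMSO ≤0.4% final. Cultures ran 5 days with or without compound, first as a 25 µM screen and then at increasing concentrations. IC50 is the concentration halving this ratio.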

DNA = assay: Binding affinity to calf thymus DNA at a DNA-drug molar ratio of 5:1 after 24 hrs by UV spectroscopy; format: nucleic-acid assay; settings: Bos taurus
How it was run: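 Calf thymus DNA was prepared in 10 mM Tris–HCl pH 7.4. Compound (2 × 10⁻⁵ M, from an ethanol stock diluted with water) was mixed 1:1 by volume with the DNA solution at a 5:1 DNA-drug ratio. The mixture was rotated slowly for 24 h. UV absorbance area at maximal absorbance was compared (a24/a0), where 1 means no affinity and 0 means fully bound.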

[1] = Selectivity index, ratio of IC50 for human HeLa cells to IC50 for Trypanosoma cruzi Tulahuen 2 epimastigotes; format: toxicity, cell-based; settings: HeLa cells versus Trypanosoma cruzi Tulahuen 2 epimastigotes, read-out: Ratio IC50
How it was run: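 Selectivity index is the HeLa IC50 divided by the IC50 against T. cruzi Tulahuen 2 epimastigotes (5-day growth assay).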

HeLa = assay: Cytotoxicity against human HeLa cells after 24 hrs by MTT assay; format: cell-based
How it was run: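 HeLa cells were kept in DMEM with 10% FBS, penicillin and streptomycin at 37 °C and 5% CO2. Cells were seeded, and after 48 h compound was added at 4, 20 or 100 µM for 24 h. After PBS washes, cells got MTT at 0.5 mg/mL final for 4 h at 37 °C. Formazan was dissolved in isopropanol/HCl and read at 570 nm after blank subtraction. Survival is % of control, with ≥3 repeats of four samples each.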

Plasmodium falciparum = assay: Antiparasitic activity against Plasmodium falciparum K1; format: functional, organism-based
Leishmania infantum = assay: Antiparasitic activity against Leishmania infantum; format: functional, organism-based
Leishmania donovani = assay: Antiparasitic activity against Leishmania donovani; format: functional, organism-based
[2] = test system: Trypanosoma brucei rhodesiense; assay: Antiparasitic activity against Trypanosoma brucei rhodesiense; format: functional, organism-based
Onchocerca gutturosa [3] = assay: Antiparasitic activity against Onchocerca gutturosa assessed as inhibition of MTT formazan formation; format: functional; set-up: scale not given: the % may be the effect or the level left
Onchocerca gutturosa [4] = assay: Antiparasitic activity against Onchocerca gutturosa assessed as reduction in motility after 120 hrs; format: functional; set-up: scale not given: the % may be the effect or the level left

Row | Structure (SMILES) | IC50 (Trypanosoma cruzi) [µM] | Activity (DNA) | IC50 (Plasmodium falciparum) [µg/mL] | IC50 (Leishmania infantum) [µg/mL] | IC50 [2] [µg/mL] | IC50 (L6) [µg/mL] | selectivity ratio [1] | IC50 (HeLa) [µM] | Activity (Leishmania donovani) | Activity (Onchocerca gutturosa [3]) [%] | Activity (Onchocerca gutturosa [4]) [%]
1 | CC/C(=C(\c1ccccc1)c1ccc(OCCN(C)C)cc1)c1ccccc1 [TAMOXIFEN] |  |  |  |  |  | 4.9 (≈ 13.2 µM) |  |  |  |  | 
2 | COc1ccc(NC(=S)c2c3n(c(=O)c4ccccc24)CCN3)cc1 | 12.3 | 0.8 |  |  |  |  | 1.7 | 22 |  |  | 
3 | O=c1c2ccccc2c(C(=S)Nc2ccc(Cl)cc2)c2n1CCN2 | 0.5 | 0.8 | > 22.7 | > 22.7 | > 22.7 | > 22.8 | > 180 | > 90 | inactive |  | 
4 | CC1CS(=O)(=O)CCN1/N=C/c1ccc([N+](=O)[O-])o1 (stereo not given) [NIFURTIMOX] |  |  |  |  |  |  | 1.5 | 12 |  |  | 
5 | O=c1c2ccccc2cc2[nH]c3ccccc3n12 | > 25 | 0.85 |  |  |  |  |  | > 100 |  |  | 
6 | O=c1c2ccccc2c(C(=S)Nc2ccccc2)c2[nH]c3ccccc3n12 | 6.4 | 0.8 | > 19.5 | > 19.5 | > 22.7 | > 22.8 | 15 | 98 | inactive |  | 
7 | O=c1c2ccccc2c(C(=S)Nc2ccccc2)c2n1CCN2 | 3 | 0.8 |  |  |  |  | > 33 | > 100 |  |  | 
8 | Cc1ccc(C(=O)Nc2ccc(S(=O)(=O)O)c3cc(S(=O)(=O)O)cc(S(=O)(=O)O)c23)cc1NC(=O)c1cccc(NC(=O)Nc2cccc(C(=O)Nc3cc(C(=O)Nc4ccc(S(=O)(=O)O)c5cc(S(=O)(=O)O)cc(S(=O)(=O)O)c45)ccc3C)c2)c1 [SURAMIN] |  |  |  |  | 0.13 (≈ 0.1 µM) |  |  |  |  |  | 
9 | CN1CCN(C(=S)Nc2ccc(Nc3ccc([N+](=O)[O-])cc3)cc2)CC1 [AMOCARZINE] |  |  |  |  |  |  |  |  |  | 48.57 | 85.71
10 | Cc1ccc(NC(=S)c2c3n(c(=O)c4ccccc24)CCN3)cc1 | 1 | 0.8 |  |  |  |  | > 100 | > 100 |  |  | 
11 | Cc1cccc(NC(=S)c2c3n(c(=O)c4ccccc24)CCN3)c1 | 20 | 0.8 |  |  |  |  |  | > 52.5 |  |  | 

Now from value to compound, other results behind:

Row | IC50 (Trypanosoma cruzi) [µM] | Activity (DNA) | IC50 (Plasmodium falciparum) [µg/mL] | IC50 (Leishmania infantum) [µg/mL] | IC50 [2] [µg/mL] | Structure (SMILES) | IC50 (L6) [µg/mL] | selectivity ratio [1] | IC50 (HeLa) [µM] | Activity (Leishmania donovani) | Activity (Onchocerca gutturosa [3]) [%] | Activity (Onchocerca gutturosa [4]) [%]
12 | 25 | 0.8 |  |  |  | O=c1c2ccccc2c(C(=S)Nc2cccc3ccccc23)c2n1CCN2 |  |  |  |  |  | 
13 | 35 | 0.8 |  |  |  | O=c1c2ccccc2c(C(=S)NCc2ccc(Cl)cc2)c2n1CCN2 |  |  | > 90 |  |  | 
14 | 30 | 0.8 | > 19.5 | > 19.5 | > 19.5 | O=C(Nc1ccccc1)c1c2n(c(=O)c3ccccc13)CCN2 | > 19.6 |  | > 100 | inactive |  | 
15 | 43 | 0.8 |  |  |  | CC(=O)N1CCn2c1c(C(=S)Nc1ccccc1)c1ccccc1c2=O |  |  |  |  |  | 
16 | 30 | 0.8 |  |  |  | O=c1c2ccccc2c(C(=S)Nc2ccccn2)c2n1CCN2 |  |  | > 100 |  |  | 
17 | > 25 | 0.8 | > 10 | > 20.7 | 1.2 (≈ 6.44 µM) | O=c1c2ccccc2cc2n1CCN2 | > 100 |  | > 100 | inactive | 0 | 14.29
